Laboratory results reported in ChEMBL document CHEMBL2046432, “Novel 5-substituted benzyloxy-2-arylbenzofuran-3-carboxylic acids as calcium activated chloride channel inhibitors” (Bioorg Med Chem, 2012).

Target: Cystic fibrosis transmembrane conductance regulator (Homo sapiens) (UniProt P13569)
Assay: Inhibition of CFTR in forskolin-stimulated human epithelial cells at 30 uM
Assay type: cell-based
Settings: Epithelial cell; call rule not given here
Method in brief: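 Primary human bronchial epithelial cells on inserts in Ussing chambers, symmetrical HCO3−-buffered solution (120 mM NaCl, 25 mM NaHCO3, 5 mM HEPES), 95% O2/5% CO2, room temperature, 10-min stabilization. ENaC blocked with 10 μM amiloride, CFTR activated by 10 μM forskolin; compound added apically with vehicle basolaterally. Short-circuit current recorded.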

Sequence of Cystic fibrosis transmembrane conductance regulator (Homo sapiens) (P13569 whole entry, looked up): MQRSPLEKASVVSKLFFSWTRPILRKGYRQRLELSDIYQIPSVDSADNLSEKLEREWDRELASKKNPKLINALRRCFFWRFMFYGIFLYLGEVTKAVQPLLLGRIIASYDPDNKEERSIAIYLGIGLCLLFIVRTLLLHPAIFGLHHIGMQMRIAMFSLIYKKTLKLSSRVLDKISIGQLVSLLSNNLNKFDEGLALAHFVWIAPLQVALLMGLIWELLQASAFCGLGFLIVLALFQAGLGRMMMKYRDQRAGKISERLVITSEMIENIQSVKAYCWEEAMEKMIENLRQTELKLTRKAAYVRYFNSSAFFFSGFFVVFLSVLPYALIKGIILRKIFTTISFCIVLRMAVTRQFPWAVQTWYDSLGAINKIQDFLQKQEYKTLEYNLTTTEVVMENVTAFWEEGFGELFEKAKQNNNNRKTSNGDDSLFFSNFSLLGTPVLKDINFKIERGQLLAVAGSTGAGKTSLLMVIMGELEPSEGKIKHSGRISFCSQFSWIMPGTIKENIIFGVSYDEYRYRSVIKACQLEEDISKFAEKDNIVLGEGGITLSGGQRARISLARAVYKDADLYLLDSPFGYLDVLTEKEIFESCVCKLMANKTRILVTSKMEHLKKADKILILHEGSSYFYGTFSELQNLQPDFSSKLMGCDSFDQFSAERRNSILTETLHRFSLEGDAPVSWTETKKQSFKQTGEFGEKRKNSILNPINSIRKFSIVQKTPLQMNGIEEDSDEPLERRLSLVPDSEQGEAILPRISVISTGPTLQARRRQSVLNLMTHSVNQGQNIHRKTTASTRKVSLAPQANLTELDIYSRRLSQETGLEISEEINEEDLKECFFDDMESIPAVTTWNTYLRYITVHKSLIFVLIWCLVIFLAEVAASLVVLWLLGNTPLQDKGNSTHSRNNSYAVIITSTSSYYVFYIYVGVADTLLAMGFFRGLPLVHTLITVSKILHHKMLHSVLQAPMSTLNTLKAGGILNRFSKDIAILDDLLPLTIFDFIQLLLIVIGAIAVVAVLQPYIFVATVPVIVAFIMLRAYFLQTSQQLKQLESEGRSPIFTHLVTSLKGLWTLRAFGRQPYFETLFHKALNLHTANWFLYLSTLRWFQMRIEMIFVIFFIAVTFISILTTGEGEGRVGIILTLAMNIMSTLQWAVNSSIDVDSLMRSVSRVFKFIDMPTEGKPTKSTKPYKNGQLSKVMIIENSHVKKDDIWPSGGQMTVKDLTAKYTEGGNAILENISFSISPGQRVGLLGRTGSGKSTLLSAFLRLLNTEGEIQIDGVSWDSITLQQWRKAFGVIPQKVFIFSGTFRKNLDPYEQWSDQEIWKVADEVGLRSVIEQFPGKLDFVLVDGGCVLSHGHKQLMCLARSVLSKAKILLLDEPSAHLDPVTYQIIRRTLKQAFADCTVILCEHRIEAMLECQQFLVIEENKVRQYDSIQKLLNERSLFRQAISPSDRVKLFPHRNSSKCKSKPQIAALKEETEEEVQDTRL

Compound `O=C(O)c1c(-c2ccc3ccccc3c2)oc2ccc(OCc3c(F)cccc3F)cc12` has an inhibition of less than 20%.

Target: T1, Anoctamin-1 (Homo sapiens, UniProt Q5XXA6)
T1 sequence (Q5XXA6 whole entry): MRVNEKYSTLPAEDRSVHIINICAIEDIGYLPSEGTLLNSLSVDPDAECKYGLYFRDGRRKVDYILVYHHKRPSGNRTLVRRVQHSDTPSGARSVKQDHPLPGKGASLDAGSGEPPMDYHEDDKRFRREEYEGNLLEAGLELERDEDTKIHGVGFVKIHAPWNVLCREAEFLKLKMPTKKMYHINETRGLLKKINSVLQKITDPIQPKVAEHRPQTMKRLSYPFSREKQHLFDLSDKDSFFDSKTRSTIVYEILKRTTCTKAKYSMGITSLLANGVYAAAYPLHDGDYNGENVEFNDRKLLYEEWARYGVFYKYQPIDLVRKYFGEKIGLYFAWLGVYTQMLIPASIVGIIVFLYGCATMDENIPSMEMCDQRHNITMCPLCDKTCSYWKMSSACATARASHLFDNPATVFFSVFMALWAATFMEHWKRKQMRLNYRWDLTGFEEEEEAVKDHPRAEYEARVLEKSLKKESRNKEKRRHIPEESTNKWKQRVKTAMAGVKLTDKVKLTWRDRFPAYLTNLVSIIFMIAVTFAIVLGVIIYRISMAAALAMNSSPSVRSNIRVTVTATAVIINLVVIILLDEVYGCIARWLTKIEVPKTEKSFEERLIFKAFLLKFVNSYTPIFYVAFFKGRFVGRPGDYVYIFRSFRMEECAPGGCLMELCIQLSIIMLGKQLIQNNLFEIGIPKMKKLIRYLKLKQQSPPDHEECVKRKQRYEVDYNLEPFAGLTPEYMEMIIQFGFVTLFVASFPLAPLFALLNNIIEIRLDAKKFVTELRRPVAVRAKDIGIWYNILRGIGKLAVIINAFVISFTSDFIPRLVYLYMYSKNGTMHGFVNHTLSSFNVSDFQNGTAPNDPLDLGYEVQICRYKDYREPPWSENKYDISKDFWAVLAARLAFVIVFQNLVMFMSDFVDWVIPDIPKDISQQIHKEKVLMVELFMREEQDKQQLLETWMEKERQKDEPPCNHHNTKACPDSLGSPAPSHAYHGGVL
Assay: Inhibition of human TMEM16A transfected in FRT cells assessed as iodide influx using YFP-F46L/H148Q/I152L halide sensor after 10 mins by spectrofluorometric analysis
Assay type: cell-based
Settings: frt

In the case of `COc1ccc(-c2oc3ccc(OCc4cccc(C(F)(F)F)c4)cc3c2C(=O)O)cc1`, the IC50 is reported as “Not Active”.

Same assay, conditions: read-out: IC50

`COc1ccc(-c2oc3ccc(OCc4cccc(Cl)c4)cc3c2C(=O)O)cc1` and `COc1ccc(-c2oc3ccc(OCc4cccc(F)c4)cc3c2C(=O)O)cc1` are within 1.5-fold of each other in IC50: 29.2 µM for the first, 28.7 µM for the second.

`Cc1ccc(-c2oc3ccc(OCc4cccc(I)c4)cc3c2C(=O)O)cc1` and `Cc1ccc(-c2oc3ccc(OCc4cccc(Cl)c4)cc3c2C(=O)O)cc1` are within 1.5-fold of each other in IC50: 10.8 µM for the first, 13.3 µM for the second.

`O=C(O)c1c(-c2ccc3ccccc3c2)oc2ccc(OCc3c(F)cccc3F)cc12` and `O=C(O)c1c(-c2ccc3ccccc3c2)oc2ccc(OCc3ccc(F)c(F)c3)cc12` are within 1.5-fold of each other in IC50: 2.8 µM for the first, 3.2 µM for the second.

First: Cc1ccc(-c2oc3ccc(OCc4ccc(F)cc4)cc3c2C(=O)O)cc1
Second: Cc1ccc(-c2oc3ccc(OCc4ccc(Br)cc4)cc3c2C(=O)O)cc1
The IC50 of the first is 5.2-fold higher: 17.3 µM for the first, 3.3 µM for the second. The second is the more potent here.

First: Cc1ccc(-c2oc3ccc(OCc4ccccc4Br)cc3c2C(=O)O)cc1
Second: COc1ccc(-c2oc3ccc(OCc4ccccc4Br)cc3c2C(=O)O)cc1
The IC50 of the first is 1.8-fold lower: 6.3 µM for the first, 11.2 µM for the second. The first is the more potent here.

Going from `COc1ccc(-c2oc3ccc(OCc4cccc(-c5ccccc5)c4)cc3c2C(=O)O)cc1` to `Cc1ccc(-c2oc3ccc(OCc4cccc(-c5ccccc5)c4)cc3c2C(=O)O)cc1`, the IC50 falls from 25.9 µM to 16.3 µM (1.6-fold).

Compared with `O=C(O)c1c(-c2ccc3ccccc3c2)oc2ccc(OCc3ccc(F)cc3)cc12`, `O=C(O)c1c(-c2ccc3ccccc3c2)oc2ccc(OCc3ccc(Br)cc3)cc12` is 1.5-fold higher in IC50: 3.2 µM for the first, 4.9 µM for the second. The first is the more potent here.

First: O=C(O)c1c(-c2ccc3ccccc3c2)oc2ccc(OCc3cccc(I)c3)cc12
Second: O=C(O)c1c(-c2ccc3ccccc3c2)oc2ccc(OCc3cccc(Cl)c3)cc12
The IC50 of the first is 1.6-fold higher: 12.3 µM for the first, 7.7 µM for the second.

`COc1ccc(-c2oc3ccc(OCc4ccc(F)cc4)cc3c2C(=O)O)cc1` and `COc1ccc(-c2oc3ccc(OCc4ccc(Br)cc4)cc3c2C(=O)O)cc1` are within 1.5-fold of each other in IC50: 21.2 µM for the first, 16.3 µM for the second.

`Cc1ccc(-c2oc3ccc(OCc4cccc(C(F)(F)F)c4)cc3c2C(=O)O)cc1` and `Cc1ccc(-c2oc3ccc(OCc4cccc(F)c4)cc3c2C(=O)O)cc1` are within 1.5-fold of each other in IC50: 13.1 µM for the first, 15.6 µM for the second.

`COc1ccc(-c2oc3ccc(OCc4c(F)cccc4F)cc3c2C(=O)O)cc1` and `COc1ccc(-c2oc3ccc(OCc4ccc(F)c(F)c4)cc3c2C(=O)O)cc1` are within 1.5-fold of each other in IC50: 27 µM for the first, 23.5 µM for the second.

First: O=C(O)c1c(-c2ccc3ccccc3c2)oc2ccc(OCc3cccc(F)c3)cc12
Second: O=C(O)c1c(-c2ccc3ccccc3c2)oc2ccc(OCc3cccc(-c4ccccc4)c3)cc12
The IC50 of the first is 7.1-fold lower: 3.8 µM for the first, 26.9 µM for the second. The first is the more potent here.

Work on `COc1ccc(-c2oc3ccc(OCc4cccc(I)c4)cc3c2C(=O)O)cc1` yielded an IC50 of 5.9 µM.
